In ChEMBL document CHEMBL1126865, “Structure-activity relationship within a series of pyrazolidinone antibacterial agents. 2. Effect of side-chain modification on in vitro activity and pharmacokinetic parameters” (J Med Chem, 1993):
Converted amounts (≈) assume the structure as drawn.

Columns and labels:
Klebsiella aerogenes = assay: In vitro antibacterial activity against Enterobacter aerogenes C32; type: functional
Escherichia coli = assay: In vitro antibacterial activity against Escherichia coli EC14; type: functional
Haemophilus influenzae = assay: In vitro antibacterial activity against Haemophilus influenza C.L; type: functional
Klebsiella pneumoniae = assay: In vitro antibacterial activity against Klebsiella X26; type: functional
Pseudomonas aeruginosa = assay: In vitro antibacterial activity against Pseudomonas PS72; type: functional
[1] = test system: Staphylococcus epidermidis; assay: In vitro antibacterial activity against Staphylococcus epidermidis 222; type: functional
Staphylococcus aureus = assay: In vitro antibacterial activity against Staphylococcus aureus X1.1; type: functional
Streptococcus pneumoniae = assay: In vitro antibacterial activity against Streptococcus pneumoniae PARK; type: functional
[2] = Maximum concentration in male rats after iv administration of 20 mg/kg; type: ADME, organism-based; design: dose 20 mg/kg, route intravenous; conditions: rat, in vivo
In short: (§1)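 Male Sprague-Dawley rats were given 20 mg/kg IV in 0.9% saline through an indwelling jugular cannula, which was also used for serial blood sampling. Plasma and cumulative urine (citrate pH 6.5, metabolism cages) were collected over 6 h and stored at -70 °C. Levels were measured by agar well diffusion bioassay against standard curves in plasma or citrate. Half-life = 0.693/β; recovery as % of dose.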

[3] = Plasma half-life in rats after intravenous administration; type: ADME, organism-based; conditions: rat; in short: as §1
[4] = Urinary recovery expressed as percentage dose in male rats after iv administration of 20 mg/kg; type: ADME, organism-based; design: dose 20 mg/kg, route intravenous; conditions: rat, urine; in short: as §1
[5] = Half-life period in male rats after iv administration of 20 mg/kg; type: ADME, organism-based; design: dose 20 mg/kg, route intravenous; conditions: rat, in vivo; in short: as §1

SMILES | MIC (Klebsiella aerogenes) [µg/mL] | MIC (Escherichia coli) [µg/mL] | MIC (Haemophilus influenzae) [µg/mL] | MIC (Klebsiella pneumoniae) [µg/mL] | MIC (Pseudomonas aeruginosa) [µg/mL] | MIC [1] [µg/mL] | MIC (Staphylococcus aureus) [µg/mL] | MIC (Streptococcus pneumoniae) [µg/mL] | Cmax [2] [µg/mL] | half-life [3] [min] | dose excreted [4] [%] | half-life [5] [min]
CCS(=O)(=O)C1=C(C(=O)O)N2C(=O)[C@@H](NC(=O)/C(=N/OCCF)c3csc(N)n3)CN2C1 | 0.125 (≈ 0.255 µM) | 0.06 (≈ 0.122 µM) | 0.25 (≈ 0.51 µM) | 0.03 (≈ 0.0612 µM) | > 128 | 32 (≈ 65.2 µM) | 16 (≈ 32.6 µM) | 0.125 (≈ 0.255 µM) |  |  |  | 
CCCS(=O)(=O)C1=C(C(=O)O)N2C(=O)[C@@H](NC(=O)/C(=N/OCCF)c3csc(N)n3)CN2C1 | 0.25 (≈ 0.496 µM) | 0.125 (≈ 0.248 µM) | 0.125 (≈ 0.248 µM) | 0.03 (≈ 0.0595 µM) | > 128 | 32 (≈ 63.4 µM) | 16 (≈ 31.7 µM) | 0.125 (≈ 0.248 µM) |  |  |  | 
CCS(=O)(=O)C1=C(C(=O)O)N2C(=O)[C@@H](NC(=O)/C(=N/OCCBr)c3csc(N)n3)CN2C1 | 0.25 (≈ 0.453 µM) | 0.06 (≈ 0.109 µM) | 0.25 (≈ 0.453 µM) | 0.015 (≈ 0.0272 µM) | > 128 | 8 (≈ 14.5 µM) | 8 (≈ 14.5 µM) | 0.125 (≈ 0.227 µM) |  |  |  | 
CCN1CCN(C(=O)N[C@@H](C(=O)N[C@H]2CN3CC(C#N)=C(C(=O)O)N3C2=O)c2ccccc2)C(=O)C1=O | 2 (≈ 3.93 µM) | 1 (≈ 1.96 µM) | 0.5 (≈ 0.981 µM) | 0.5 (≈ 0.981 µM) | 128 (≈ 251 µM) | 32 (≈ 62.8 µM) | 16 (≈ 31.4 µM) | 4 (≈ 7.85 µM) |  |  |  | 
N#CC1=C(C(=O)O)N2C(=O)[C@@H](NC(=O)Cc3csc(N)n3)CN2C1 | 32 (≈ 91.9 µM) | 16 (≈ 45.9 µM) | 32 (≈ 91.9 µM) | 16 (≈ 45.9 µM) | > 128 | 64 (≈ 184 µM) | 32 (≈ 91.9 µM) | 2 (≈ 5.74 µM) |  |  |  | 
C=CCCCO/N=C(/C(=O)N[C@H]1CN2CC(S(C)(=O)=O)=C(C(=O)O)N2C1=O)c1csc(N)n1 | 1 (≈ 2.01 µM) | 0.25 (≈ 0.501 µM) | 0.25 (≈ 0.501 µM) | 0.06 (≈ 0.12 µM) | 128 (≈ 257 µM) | 8 (≈ 16 µM) | 8 (≈ 16 µM) | 0.5 (≈ 1 µM) |  |  |  | 
CCCCO/N=C(/C(=O)N[C@H]1CN2CC(C#N)=C(C(=O)O)N2C1=O)c1csc(N)n1 | 2 (≈ 4.61 µM) | 1 (≈ 2.31 µM) | 0.125 (≈ 0.288 µM) | 0.06 (≈ 0.138 µM) | > 128 | 16 (≈ 36.9 µM) | 16 (≈ 36.9 µM) | 0.125 (≈ 0.288 µM) |  |  |  | 
N#CC1=C(C(=O)O)N2C(=O)[C@@H](NC(=O)/C(=N/OCCCl)c3csc(N)n3)CN2C1 | 1 (≈ 2.27 µM) | 0.25 (≈ 0.568 µM) | 0.5 (≈ 1.14 µM) | 0.125 (≈ 0.284 µM) | > 128 | 16 (≈ 36.4 µM) | 32 (≈ 72.8 µM) | 0.5 (≈ 1.14 µM) |  |  |  | 
CS(=O)(=O)C1=C(C(=O)O)N2C(=O)[C@@H](NC(=O)/C(=N/OCC(=O)O)c3csc(N)n3)CN2C1 | 0.25 (≈ 0.512 µM) | 0.06 (≈ 0.123 µM) | 1 (≈ 2.05 µM) | 0.125 (≈ 0.256 µM) | 128 (≈ 262 µM) | > 128 | > 128 | 2 (≈ 4.09 µM) |  |  |  | 
CCCS(=O)(=O)C1=C(C(=O)O)N2C(=O)[C@@H](NC(=O)/C(=N/OCCCl)c3csc(N)n3)CN2C1 | 0.5 (≈ 0.96 µM) | 0.125 (≈ 0.24 µM) | 0.125 (≈ 0.24 µM) | 0.03 (≈ 0.0576 µM) | > 128 | 16 (≈ 30.7 µM) | 8 (≈ 15.4 µM) | 0.06 (≈ 0.115 µM) | 74.3 | 15 | 44.2 | 14.7
CS(=O)(=O)C1=C(C(=O)O)N2C(=O)[C@@H](NC(=O)/C(=N/OCCBr)c3csc(N)n3)CN2C1 | 0.125 (≈ 0.233 µM) | 0.125 (≈ 0.233 µM) | 0.125 (≈ 0.233 µM) | 0.03 (≈ 0.0558 µM) | > 128 | 8 (≈ 14.9 µM) | 8 (≈ 14.9 µM) | 0.125 (≈ 0.233 µM) |  |  |  | 
N#CC1=C(C(=O)O)N2C(=O)[C@@H](NC(=O)/C(=N/OCCF)c3csc(N)n3)CN2C1 | 0.125 (≈ 0.295 µM) | 0.03 (≈ 0.0709 µM) | 0.25 (≈ 0.59 µM) | 0.03 (≈ 0.0709 µM) | 128 (≈ 302 µM) | 16 (≈ 37.8 µM) | 32 (≈ 75.6 µM) | 0.25 (≈ 0.59 µM) |  |  |  | 
